This note sets out measurements from ChEMBL document CHEMBL1154352, “Toll-like receptor 7 selective synthetic oligoribonucleotide agonists: synthesis and structure-activity relationship studies” (J Med Chem, 2009).

Active and inactive are the calls of the source. The rule behind the calls is not given here.

Series [1] in a line: Metabolic stability in human serum assessed as full length product remaining after 10 mins by HPLC. In kind it is ADME, cell-free. To be noted: read-out: Stability. The method in brief: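 About 0.5 A260 units compound in 1% human serum in PBS, 37 °C; aliquot taken at 10 min, analysed by anion-exchange HPLC for percent intact full-length product.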
For series [2], the target named is T1, Toll-like receptor 8 (Homo sapiens) (UniProt Q9NR97).
T1 sequence (whole entry): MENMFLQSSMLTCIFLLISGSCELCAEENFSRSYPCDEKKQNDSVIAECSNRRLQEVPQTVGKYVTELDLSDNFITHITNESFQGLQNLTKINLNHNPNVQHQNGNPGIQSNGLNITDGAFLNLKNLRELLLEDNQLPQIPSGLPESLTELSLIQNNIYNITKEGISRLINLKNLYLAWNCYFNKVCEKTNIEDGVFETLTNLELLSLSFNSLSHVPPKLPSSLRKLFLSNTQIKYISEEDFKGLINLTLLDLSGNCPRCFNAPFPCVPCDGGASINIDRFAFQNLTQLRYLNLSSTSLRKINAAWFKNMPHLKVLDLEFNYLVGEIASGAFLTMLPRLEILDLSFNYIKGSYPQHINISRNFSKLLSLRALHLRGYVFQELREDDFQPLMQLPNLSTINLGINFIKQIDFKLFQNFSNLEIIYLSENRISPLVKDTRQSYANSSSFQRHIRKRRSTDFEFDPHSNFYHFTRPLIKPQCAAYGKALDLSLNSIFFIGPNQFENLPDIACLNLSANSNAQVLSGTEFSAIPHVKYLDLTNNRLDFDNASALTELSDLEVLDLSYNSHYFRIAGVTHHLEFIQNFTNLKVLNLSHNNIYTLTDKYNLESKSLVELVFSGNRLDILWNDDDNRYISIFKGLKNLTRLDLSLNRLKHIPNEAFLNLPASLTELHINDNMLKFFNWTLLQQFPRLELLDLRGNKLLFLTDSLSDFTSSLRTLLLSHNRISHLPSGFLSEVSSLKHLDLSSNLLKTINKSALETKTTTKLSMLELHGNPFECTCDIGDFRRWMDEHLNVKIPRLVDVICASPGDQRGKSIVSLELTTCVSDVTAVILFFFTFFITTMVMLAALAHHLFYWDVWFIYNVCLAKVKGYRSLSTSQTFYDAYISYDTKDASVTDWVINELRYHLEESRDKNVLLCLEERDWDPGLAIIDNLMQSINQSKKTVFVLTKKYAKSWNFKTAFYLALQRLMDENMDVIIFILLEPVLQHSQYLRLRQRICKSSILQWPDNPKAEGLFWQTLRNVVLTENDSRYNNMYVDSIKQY
The experiment in a line: Activation of human TLR8 expressed in HEK293XL assessed as fold induction of NF-kappaB activity at 50 ug/ml after 18 hrs by reporter gene assay relative to control. The method in brief: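 HEK293 cells stably expressing human TLR7 or TLR8, transiently transfected with SEAP reporter plasmid; medium replaced, SIMRA compounds added, 18 h incubation. Supernatant SEAP measured by QuantiBlue; expressed as fold increase in NF-κB activity over PBS control. Tabulated data at 50 μg/mL, representative of three independent experiments.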

Series [3] concerns the target T2, Toll-like receptor 9 (Mus musculus) (UniProt Q9EQU3).
T2 sequence (whole entry): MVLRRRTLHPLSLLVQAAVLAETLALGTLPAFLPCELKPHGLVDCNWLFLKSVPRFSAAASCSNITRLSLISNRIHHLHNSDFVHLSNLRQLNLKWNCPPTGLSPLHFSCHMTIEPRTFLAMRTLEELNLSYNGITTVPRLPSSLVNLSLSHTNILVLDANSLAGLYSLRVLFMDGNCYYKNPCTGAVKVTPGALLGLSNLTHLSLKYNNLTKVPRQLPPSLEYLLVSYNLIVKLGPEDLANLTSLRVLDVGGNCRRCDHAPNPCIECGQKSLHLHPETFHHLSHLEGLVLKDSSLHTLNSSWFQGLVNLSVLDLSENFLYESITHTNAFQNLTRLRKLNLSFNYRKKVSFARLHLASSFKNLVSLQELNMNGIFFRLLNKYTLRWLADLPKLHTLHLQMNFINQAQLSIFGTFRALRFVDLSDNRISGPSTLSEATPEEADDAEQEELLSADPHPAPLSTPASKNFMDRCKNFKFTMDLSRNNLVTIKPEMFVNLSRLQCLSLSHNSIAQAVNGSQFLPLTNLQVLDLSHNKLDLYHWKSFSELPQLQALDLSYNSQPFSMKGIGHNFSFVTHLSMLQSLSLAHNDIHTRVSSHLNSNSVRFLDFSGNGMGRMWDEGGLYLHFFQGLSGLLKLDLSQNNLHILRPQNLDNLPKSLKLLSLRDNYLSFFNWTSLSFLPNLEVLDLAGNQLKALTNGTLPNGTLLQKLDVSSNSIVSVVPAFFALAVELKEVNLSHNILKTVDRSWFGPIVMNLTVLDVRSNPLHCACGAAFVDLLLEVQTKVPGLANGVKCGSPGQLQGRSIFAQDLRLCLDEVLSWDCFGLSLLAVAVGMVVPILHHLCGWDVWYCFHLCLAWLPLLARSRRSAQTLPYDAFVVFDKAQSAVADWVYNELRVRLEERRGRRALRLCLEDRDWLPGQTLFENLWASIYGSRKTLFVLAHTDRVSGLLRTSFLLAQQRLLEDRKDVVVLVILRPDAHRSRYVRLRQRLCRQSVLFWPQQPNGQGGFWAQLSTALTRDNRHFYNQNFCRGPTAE
The series is described as follows: Activation of mouse TLR9 expressed in HEK293 assessed as induction of NF-kappaB activity reporter gene assay. The series is classed as cell-based.

Series [4] has as its target Toll-like receptor 3 (Homo sapiens) (UniProt O15455). The series is described as follows: Activation of human TLR3 expressed in HEK293 assessed as induction of NF-kappaB activity reporter gene assay. The series is classed as cell-based.
For series [5], the system named is Splenocyte. The series is described as follows: Immunomodulatory activity in C57BL/6 mouse splenocytes bearing TLR7 receptor assessed as IL6 release at 100 ug/ml after 24 hrs by ELISA. The series is classed as functional, cell-based. The method in brief: (§1)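 C57BL/6 splenocytes in RPMI 1640 with 10% FBS, penicillin/streptomycin, 2 mM L-glutamine, plated at 5 × 10^6 cells/mL; compounds in PBS added, 37 °C for 24 h. Supernatant IL-12 and IL-6 by ELISA; representative of three independent experiments.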

The test system of series [6] is Splenocyte. The experiment in a line: Immunomodulatory activity in C57BL/6 mouse splenocytes bearing TLR7 receptor assessed as IL12 release at 100 ug/ml after 24 hrs by ELISA. The series is classed as functional, cell-based. In short, it runs like this:
as §1

Toll-like receptor 3 (Homo sapiens), sequence (O15455 whole entry): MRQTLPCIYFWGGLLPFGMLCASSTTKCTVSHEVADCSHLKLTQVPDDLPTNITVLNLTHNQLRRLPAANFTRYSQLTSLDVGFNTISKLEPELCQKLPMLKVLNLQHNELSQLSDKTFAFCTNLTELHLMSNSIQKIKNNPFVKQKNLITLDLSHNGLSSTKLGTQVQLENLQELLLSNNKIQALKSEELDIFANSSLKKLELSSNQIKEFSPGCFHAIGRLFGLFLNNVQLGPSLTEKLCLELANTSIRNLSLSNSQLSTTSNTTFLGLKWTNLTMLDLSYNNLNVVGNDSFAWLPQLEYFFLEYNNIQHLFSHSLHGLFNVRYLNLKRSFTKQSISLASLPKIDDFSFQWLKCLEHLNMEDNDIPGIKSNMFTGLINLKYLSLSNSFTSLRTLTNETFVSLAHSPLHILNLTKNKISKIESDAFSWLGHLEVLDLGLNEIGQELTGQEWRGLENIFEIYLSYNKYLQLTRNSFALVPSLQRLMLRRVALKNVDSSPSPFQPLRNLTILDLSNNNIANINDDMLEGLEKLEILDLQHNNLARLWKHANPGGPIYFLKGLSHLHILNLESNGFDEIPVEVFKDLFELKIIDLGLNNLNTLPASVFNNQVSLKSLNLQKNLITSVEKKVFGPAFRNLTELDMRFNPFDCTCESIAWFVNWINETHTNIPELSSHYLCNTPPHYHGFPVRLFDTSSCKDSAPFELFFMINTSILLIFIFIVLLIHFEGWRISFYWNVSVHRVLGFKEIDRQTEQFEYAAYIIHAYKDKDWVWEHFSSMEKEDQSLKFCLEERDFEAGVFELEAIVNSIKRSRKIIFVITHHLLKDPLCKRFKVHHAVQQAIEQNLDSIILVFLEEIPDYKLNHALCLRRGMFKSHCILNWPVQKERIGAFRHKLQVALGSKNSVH

As for `Nc1ccn([C@@H]2O[C@H](COP(=O)(S)O[C@H]3[C@@H](O)[C@H](n4cnc5c(N)ncnc54)O[C@@H]3COP(=O)(S)O[C@H]3[C@@H](O)[C@H](n4cnc5c(N)ncnc54)O[C@@H]3CO)[C@@H](OP(=O)(S)OC[C@H]3O[C@@H](n4ccc(=O)[nH]c4=O)[C@H](O)[C@@H]3OP(=O)(S)OC[C@H]3O[C@@H](n4ccc5c(=O)[nH]c(N)nc54)[C@H](O)[C@@H]3OP(=O)(S)OC[C@H]3O[C@@H](n4ccc(N)nc4=O)[C@H](O)[C@@H]3OP(=O)(S)OC[C@H]3O[C@@H](n4ccc5c(=O)[nH]c(N)nc54)[C@H](O)[C@@H]3OP(=O)(S)OC[C@H]3O[C@@H](n4cnc5c(N)ncnc54)[C@H](O)[C@@H]3OP(=O)(S)OC[C@H]3O[C@@H](n4ccc(N)nc4=O)[C@H](O)[C@@H]3OP(=O)(S)OC[C@H]3O[C@@H](n4ccc(=O)[nH]c4=O)[C@H](O)[C@@H]3OP(=O)(S)OC[C@H]3O[C@@H](n4ccc(=O)[nH]c4=O)[C@H](O)[C@@H]3OP(=O)(S)OCC(O)COP(=O)(S)O[C@H]3[C@@H](O)[C@H](n4ccc(=O)[nH]c4=O)O[C@@H]3COP(=O)(S)O[C@H]3[C@@H](O)[C@H](n4ccc(=O)[nH]c4=O)O[C@@H]3COP(=O)(S)O[C@H]3[C@@H](O)[C@H](n4ccc(N)nc4=O)O[C@@H]3COP(=O)(S)O[C@H]3[C@@H](O)[C@H](n4cnc5c(N)ncnc54)O[C@@H]3COP(=O)(S)O[C@H]3[C@@H](O)[C@H](n4ccc5c(=O)[nH]c(N)nc54)O[C@@H]3COP(=O)(S)O[C@H]3[C@@H](O)[C@H](n4ccc(N)nc4=O)O[C@@H]3COP(=O)(S)O[C@H]3[C@@H](O)[C@H](n4ccc5c(=O)[nH]c(N)nc54)O[C@@H]3COP(=O)(S)O[C@H]3[C@@H](O)[C@H](n4ccc(=O)[nH]c4=O)O[C@@H]3COP(=O)(S)O[C@H]3[C@@H](O)[C@H](n4ccc(N)nc4=O)O[C@@H]3COP(=O)(S)O[C@H]3[C@@H](O)[C@H](n4cnc5c(N)ncnc54)O[C@@H]3COP(=O)(S)O[C@H]3[C@@H](O)[C@H](n4cnc5c(N)ncnc54)O[C@@H]3CO)[C@H]2O)c(=O)n1` (some centres not stated), the remaining at 10 min in series [1] was determined as 83%. In addition, the fold change (FC) in series [2] is 0.3. In addition, the result in series [3] and in series [4] was inactive. For the same compound, the outcome with Splenocyte [5] and with Splenocyte [6] was Active.

For the compound `Nc1ccn([C@@H]2O[C@H](COP(=O)(S)O[C@H]3[C@@H](O)[C@H](n4cnc5c(N)ncnc54)O[C@@H]3CO)[C@@H](OP(=O)(S)OC[C@H]3O[C@@H](n4ccc(=O)[nH]c4=O)[C@H](O)[C@@H]3OP(=O)(S)OC[C@H]3O[C@@H](n4ccc5c(=O)[nH]c(N)nc54)[C@H](O)[C@@H]3OP(=O)(S)OC[C@H]3O[C@@H](n4cnc5c(N)ncnc54)[C@H](O)[C@@H]3OP(=O)(S)OC[C@H]3O[C@@H](n4ccc5c(=O)[nH]c(N)nc54)[C@H](O)[C@@H]3OP(=O)(S)OC[C@H]3O[C@@H](n4cnc5c(N)ncnc54)[C@H](O)[C@@H]3OP(=O)(S)OC[C@H]3O[C@@H](n4ccc5c(=O)[nH]c(N)nc54)[C@H](O)[C@@H]3OP(=O)(S)OC[C@H]3O[C@@H](n4ccc(N)nc4=O)[C@H](O)[C@@H]3OP(=O)(S)OC[C@H]3O[C@@H](n4ccc(=O)[nH]c4=O)[C@H](O)[C@@H]3OP(=O)(S)OC[C@H]3O[C@@H](n4ccc(=O)[nH]c4=O)[C@H](O)[C@@H]3OP(=O)(S)OCC(O)COP(=O)(S)O[C@H]3[C@@H](O)[C@H](n4ccc(=O)[nH]c4=O)O[C@@H]3COP(=O)(S)O[C@H]3[C@@H](O)[C@H](n4ccc(=O)[nH]c4=O)O[C@@H]3COP(=O)(S)O[C@H]3[C@@H](O)[C@H](n4ccc(N)nc4=O)O[C@@H]3COP(=O)(S)O[C@H]3[C@@H](O)[C@H](n4ccc5c(=O)[nH]c(N)nc54)O[C@@H]3COP(=O)(S)O[C@H]3[C@@H](O)[C@H](n4cnc5c(N)ncnc54)O[C@@H]3COP(=O)(S)O[C@H]3[C@@H](O)[C@H](n4ccc5c(=O)[nH]c(N)nc54)O[C@@H]3COP(=O)(S)O[C@H]3[C@@H](O)[C@H](n4cnc5c(N)nc(N)nc54)O[C@@H]3COP(=O)(S)O[C@H]3[C@@H](O)[C@H](n4ccc5c(=O)[nH]c(N)nc54)O[C@@H]3COP(=O)(S)O[C@H]3[C@@H](O)[C@H](n4ccc(=O)[nH]c4=O)O[C@@H]3COP(=O)(S)O[C@H]3[C@@H](O)[C@H](n4ccc(N)nc4=O)O[C@@H]3COP(=O)(S)O[C@H]3[C@@H](O)[C@H](n4cnc5c(N)ncnc54)O[C@@H]3CO)[C@H]2O)c(=O)n1` (some centres not stated), the remaining at 10 min in series [1] was found to be 79%. In addition, the fold change (FC) in series [2] was 2.4. The result in series [3] and in series [4] was inactive. The outcome in the series on Splenocyte [5] and in the series on Splenocyte [6] was Active.
